Assay results from paper PMC5800871 (European journal of medicinal chemistry, 2017).
Structures can show the parent of a compound that is named as a salt.

Columns and labels:
Format in all cases: in vitro ADME
CYP1A2 = target: T1, CYP1A2 (Homo sapiens, UniProt P05177); assay: Cytochrome P450 inhibition assay, CYP1A2; conditions: CYP activity as % of control, 10 μM, human liver microsomes
T1 sequence (P05177 1-516): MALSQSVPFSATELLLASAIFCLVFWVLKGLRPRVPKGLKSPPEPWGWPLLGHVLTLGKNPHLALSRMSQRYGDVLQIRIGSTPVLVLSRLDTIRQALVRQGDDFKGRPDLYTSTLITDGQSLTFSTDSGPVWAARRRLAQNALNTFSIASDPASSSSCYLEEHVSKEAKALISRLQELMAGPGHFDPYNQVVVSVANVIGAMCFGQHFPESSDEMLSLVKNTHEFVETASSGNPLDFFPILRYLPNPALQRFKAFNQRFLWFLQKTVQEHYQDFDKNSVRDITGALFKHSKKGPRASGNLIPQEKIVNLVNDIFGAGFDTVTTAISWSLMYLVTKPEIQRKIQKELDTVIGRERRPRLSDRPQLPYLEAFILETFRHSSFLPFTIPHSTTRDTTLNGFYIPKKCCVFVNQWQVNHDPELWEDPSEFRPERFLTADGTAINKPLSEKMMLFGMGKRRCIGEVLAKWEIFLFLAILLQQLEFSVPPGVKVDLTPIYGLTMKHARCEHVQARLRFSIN

CYP2C19 = CYP2C19 (Homo sapiens, UniProt P33261); assay: Cytochrome P450 inhibition assay, CYP2C19; conditions: CYP activity as % of control, 10 μM, human liver microsomes
CYP2D6 = CYP2D6 (Homo sapiens, UniProt P10635); assay: Cytochrome P450 inhibition assay, CYP2D6; conditions: CYP activity as % of control, 10 μM, human liver microsomes
[1] = Liver microsomal stability, rat; conditions: 1 μM, 0.5 mg/mL microsomal protein, NADPH, 37 °C
Method in brief: (§1)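 Liver microsomes (human pool of 150 donors; dog, rat, mouse) at 0.5 mg/mL protein in 100 mM phosphate buffer pH 7.4 with test compound at 1 μM final, 37 °C. Started with NADPH regeneration system and stopped with ice-cold acetonitrile at 0 and 30 min. Supernatant analysed by LC-MS/MS. Percent parent remaining from peak areas against the 0 min sample (100 %), stopped before NADPH addition.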

[2] = Liver microsomal stability, mouse; conditions: 1 μM, 0.5 mg/mL microsomal protein, NADPH, 37 °C
Method in brief: as §1

CYP2C9 = CYP2C9 (Homo sapiens, UniProt P11712); assay: Cytochrome P450 inhibition assay, CYP2C9; conditions: CYP activity as % of control, 10 μM, human liver microsomes
CYP 3A4 = assay: Cytochrome P450 inhibition assay, CYP3A4; conditions: CYP activity as % of control, 10 μM, human liver microsomes
[3] = Liver microsomal stability, human; conditions: 1 μM, 0.5 mg/mL microsomal protein, NADPH, 37 °C
Method in brief: as §1

[4] = Liver microsomal stability, dog; conditions: 1 μM, 0.5 mg/mL microsomal protein, NADPH, 37 °C
Method in brief: as §1

CYP2C19, sequence (P33261 whole entry): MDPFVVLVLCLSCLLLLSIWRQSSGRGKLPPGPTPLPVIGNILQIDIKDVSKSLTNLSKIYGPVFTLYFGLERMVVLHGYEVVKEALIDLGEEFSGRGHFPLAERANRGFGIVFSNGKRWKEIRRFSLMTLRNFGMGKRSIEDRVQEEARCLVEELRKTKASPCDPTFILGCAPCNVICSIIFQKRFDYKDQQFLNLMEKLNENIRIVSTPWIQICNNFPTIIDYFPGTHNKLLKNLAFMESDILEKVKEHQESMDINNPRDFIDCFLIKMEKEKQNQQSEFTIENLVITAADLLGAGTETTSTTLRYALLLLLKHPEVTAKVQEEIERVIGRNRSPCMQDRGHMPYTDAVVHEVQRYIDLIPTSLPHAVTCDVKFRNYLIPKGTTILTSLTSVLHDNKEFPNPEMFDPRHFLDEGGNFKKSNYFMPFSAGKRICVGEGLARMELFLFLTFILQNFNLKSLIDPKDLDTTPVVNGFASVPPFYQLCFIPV
CYP2D6, sequence (P10635 whole entry): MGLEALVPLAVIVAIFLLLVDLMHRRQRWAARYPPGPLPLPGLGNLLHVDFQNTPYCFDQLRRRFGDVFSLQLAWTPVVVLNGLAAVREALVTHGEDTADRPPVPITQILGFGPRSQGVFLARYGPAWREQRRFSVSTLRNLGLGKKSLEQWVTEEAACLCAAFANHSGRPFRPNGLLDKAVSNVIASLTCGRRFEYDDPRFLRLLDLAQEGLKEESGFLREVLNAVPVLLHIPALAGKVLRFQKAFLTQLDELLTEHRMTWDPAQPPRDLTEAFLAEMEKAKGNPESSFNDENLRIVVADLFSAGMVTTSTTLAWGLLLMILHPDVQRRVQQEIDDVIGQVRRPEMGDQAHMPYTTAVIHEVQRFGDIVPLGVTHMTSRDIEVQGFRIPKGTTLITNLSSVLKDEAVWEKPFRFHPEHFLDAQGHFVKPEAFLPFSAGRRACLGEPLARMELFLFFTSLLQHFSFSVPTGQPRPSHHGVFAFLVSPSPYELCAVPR
CYP2C9, sequence (P11712 whole entry): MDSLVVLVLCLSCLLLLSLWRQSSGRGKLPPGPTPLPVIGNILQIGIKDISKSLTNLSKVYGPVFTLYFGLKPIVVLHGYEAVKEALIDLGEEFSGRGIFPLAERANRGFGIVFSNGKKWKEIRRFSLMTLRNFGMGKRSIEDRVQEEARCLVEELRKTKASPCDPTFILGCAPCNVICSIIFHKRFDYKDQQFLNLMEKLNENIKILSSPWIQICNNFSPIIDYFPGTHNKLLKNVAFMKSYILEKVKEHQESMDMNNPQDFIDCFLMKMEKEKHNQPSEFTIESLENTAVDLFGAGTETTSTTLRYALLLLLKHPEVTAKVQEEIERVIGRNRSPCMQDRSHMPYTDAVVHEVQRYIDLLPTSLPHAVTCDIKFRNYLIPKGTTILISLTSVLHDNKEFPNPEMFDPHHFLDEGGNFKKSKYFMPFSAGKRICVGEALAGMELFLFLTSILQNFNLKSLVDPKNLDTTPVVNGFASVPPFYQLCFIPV

Cytochrome P450 inhibition (% of control) 1A2 (CYP1A2) | Cytochrome P450 inhibition (% of control) 2C19 (CYP2C19) | Cytochrome P450 inhibition (% of control) 2D6 (CYP2D6) | Liver microsomal stability (% remaining after 30 min) Rat [1] [% remaining after 30 min] | Liver microsomal stability (% remaining after 30 min) Mouse [2] [% remaining after 30 min] | Cytochrome P450 inhibition (% of control) 2C9 (CYP2C9) | Cytochrome P450 inhibition (% of control) 3A4 (CYP 3A4) | Liver microsomal stability (% remaining after 30 min) Human [3] [% remaining after 30 min] | Liver microsomal stability (% remaining after 30 min) Dog [4] [% remaining after 30 min] | Structure (SMILES)
>100 % of control | 91 % of control | >100 % of control | 7 | 10 | – | – | – | – | C=CC(=O)Nc1cc(Nc2ncc(F)c(Nc3ccccc3S(=O)(=O)N(C)C)n2)c(OC)cc1N(C)CCN(C)C [Compound 7j, N-(2-((2-(Dimethylamino)ethyl)(methyl)amino)-5-((4-((2-(N,N-dimethylsulfamoyl)phenyl)amino)-5-fluoropyrimidin-2-yl)amino)-4-methoxyphenyl)acrylamide]
– | – | – | 12 | 12 | – | – | – | – | C=CC(=O)Nc1cc(Nc2ncc(I)c(Nc3ccccc3S(=O)(=O)N(C)C)n2)c(OC)cc1N(C)CCN(C)C [Compound 7l, N-(2-((2-(Dimethylamino)ethyl)(methyl)amino)-5-((4-((2-(N,N-dimethylsulfamoyl)phenyl)amino)-5-iodopyrimidin-2-yl)amino)-4-methoxyphenyl)acrylamide]
91 % of control | 93 % of control | 95 % of control | 11 | 15 | 94 % of control | 51 % of control | 26 | 27 | C=CC(=O)Nc1cc(Nc2ncc(F)c(Nc3ccccc3S(=O)(=O)C(C)C)n2)c(OC)cc1N(C)CCN(C)C [Compound 7b, N-(2-((2-(Dimethylamino)ethyl)(methyl)amino)-5-((5-fluoro-4-((2-(isopropylsulfonyl)phenyl)amino)pyrimidin-2-yl)amino)-4-methoxyphenyl)acrylamide]
– | – | – | – | – | – | – | – | 31 | C=CC(=O)Nc1cc(Nc2ncc(Cl)c(Nc3ccccc3S(=O)(=O)N(C)C)n2)c(OC)cc1N(C)CCN(C)C [Compound 7k, N-(5-((5-Chloro-4-((2-(N,N-dimethylsulfamoyl)phenyl)amino)pyrimidin-2-yl)amino)-2-((2-(dimethylamino)ethyl)(methyl)amino)-4-methoxyphenyl)acrylamide]
82 % of control | – | – | – | 5 | 88 % of control | – | 10 | – | C=CC(=O)Nc1cc(Nc2nccc(Nc3ccccc3S(=O)(=O)N(C)C)n2)c(OC)cc1N(C)CCN(C)C [Compound 7i, N-(2-((2-(Dimethylamino)ethyl)(methyl)amino)-5-((4-((2-(N,N-dimethylsulfamoyl)phenyl)amino)pyrimidin-2-yl)amino)-4-methoxyphenyl)acrylamide]
93 % of control | – | – | 76 | 66 | >100 % of control | 91 % of control | 61 | – | C=CC(=O)Nc1cc(Nc2ncc(Cl)c(Nc3ccccc3P(C)(C)=O)n2)c(OC)cc1N(C)CCN(C)C [Compound 7g, N-(5-((5-Chloro-4-((2-(dimethylphosphoryl)phenyl)amino)pyrimidin-2-yl)amino)-2-((2-(dimethylamino)ethyl)(methyl)amino)-4-methoxyphenyl)acrylamide trifluoroacetate salt]

Continued, molecule first:

Structure (SMILES) | Cytochrome P450 inhibition (% of control) 1A2 (CYP1A2) | Cytochrome P450 inhibition (% of control) 2C19 (CYP2C19) | Cytochrome P450 inhibition (% of control) 2D6 (CYP2D6) | Liver microsomal stability (% remaining after 30 min) Rat [1] [% remaining after 30 min] | Liver microsomal stability (% remaining after 30 min) Mouse [2] [% remaining after 30 min] | Cytochrome P450 inhibition (% of control) 2C9 (CYP2C9) | Cytochrome P450 inhibition (% of control) 3A4 (CYP 3A4) | Liver microsomal stability (% remaining after 30 min) Human [3] [% remaining after 30 min] | Liver microsomal stability (% remaining after 30 min) Dog [4] [% remaining after 30 min]
C=CC(=O)Nc1cc(Nc2nccc(Nc3ccccc3S(=O)(=O)C(C)C)n2)c(OC)cc1N(C)CCN(C)C [Compound 7a, N-(2-((2-(Dimethylamino)ethyl)(methyl)amino)-5-((4-((2-(isopropylsulfonyl)phenyl)amino)pyrimidin-2-yl)amino)-4-methoxyphenyl)acrylamide] | 80 % of control | 87 % of control | 67 % of control | 22 | 8 | 90 % of control | 40 % of control | 5 | 48
C=CC(=O)Nc1cc(Nc2nccc(Nc3ccccc3P(C)(C)=O)n2)c(OC)cc1N(C)CCN(C)C [Compound 7e, N-(2-((2-(Dimethylamino)ethyl)(methyl)amino)-5-((4-((2-(dimethylphosphoryl)phenyl)amino)pyrimidin-2-yl)amino)-4-methoxyphenyl)acrylamide trifluoroacetate salt] | 84 % of control | >100 % of control | 87 % of control | 78 | 76 | 90 % of control | 89 % of control | 70 | 73
C=CC(=O)Nc1cc(Nc2ncc(F)c(Nc3ccccc3P(C)(C)=O)n2)c(OC)cc1N(C)CCN(C)C [Compound 7f, N-(2-((2-(Dimethylamino)ethyl)(methyl)amino)-5-((4-((2-(dimethylphosphoryl)phenyl)amino)-5-fluoropyrimidin-2-yl)amino)-4-methoxyphenyl)acrylamide trifluoroacetate salt] | >100 % of control | >100 % of control | >100 % of control | 87 | 80 | >100 % of control | >100 % of control | 84 | 87
C=CC(=O)Nc1cc(Nc2ncc(I)c(Nc3ccccc3P(C)(C)=O)n2)c(OC)cc1N(C)CCN(C)C [Compound 7h, N-(2-((2-(Dimethylamino)ethyl)(methyl)amino)-5-((4-((2-(dimethylphosphoryl)phenyl)amino)-5-iodopyrimidin-2-yl)amino)-4-methoxyphenyl)acrylamide trifluoroacetate salt] | 91 % of control | – | – | 81 | – | >100 % of control | 88 % of control | 65 | –
